Data: ChEMBL document CHEMBL4371031, “In Vitro Antiviral Activity of New Oxazoline Derivatives as Potent Poliovirus Inhibitors” (J Med Chem, 2019)

How the values were obtained:
Poliovirus 1 [1] = assay: Antiviral activity against Human poliovirus 1 10239 infected in human HeLa cells assessed as reduction in virus-induced cytopathic effect after 72 hrs by crystal violet staining-based assay; format: functional, organism-based; settings: Enterovirus C, 10239, HeLa
Summary of the method: (§1)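 HeLa cells grown in MEM-10% FBS, seeded at 2x10^5 cells/mL in MEM-2% FBS and preincubated 24 h at 37°C, 5% CO2. Compound and virus were cross-titrated […] compound in 0.5 log10 steps (7-point curves), with duplicate wells and three replicate tests per virus. After 72 h at 37°C, cells were crystal violet stained and read at 590 nm. EC50 came from a four-parameter fit; if all virus dilutions gave >80% monolayer destruction, the value was […].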

Poliovirus 2 [2] = assay: Antiviral activity against Human poliovirus 2 10232 infected in human HeLa cells assessed as reduction in virus-induced cytopathic effect after 72 hrs by crystal violet staining-based assay; format: functional, organism-based; settings: Enterovirus C, 10232, HeLa; summary of the method: as §1
Poliovirus 1 [3] = assay: Antiviral activity against Human poliovirus 1 10235 infected in human HeLa cells assessed as reduction in virus-induced cytopathic effect after 72 hrs by crystal violet staining-based assay; format: functional, organism-based; settings: Enterovirus C, 10235, HeLa; summary of the method: as §1
Poliovirus 1 [4] = assay: Antiviral activity against Human poliovirus 1 10222 infected in human HeLa cells assessed as reduction in virus-induced cytopathic effect after 72 hrs by crystal violet staining-based assay; format: functional, organism-based; settings: Enterovirus C, 10222, HeLa; summary of the method: as §1
Poliovirus 3 [5] = assay: Antiviral activity against Human poliovirus 3 Saukett infected in human HeLa cells assessed as reduction in virus-induced cytopathic effect after 72 hrs by crystal violet staining-based assay; format: functional, organism-based; settings: Enterovirus C; summary of the method: as §1
Poliovirus 1 [6] = assay: Antiviral activity against Human poliovirus 1 10236 infected in human HeLa cells assessed as reduction in virus-induced cytopathic effect after 72 hrs by crystal violet staining-based assay; format: functional, organism-based; settings: Enterovirus C, 10236, HeLa; summary of the method: as §1
Poliovirus 2 [7] = assay: Antiviral activity against Human poliovirus 2 10233 infected in human HeLa cells assessed as reduction in virus-induced cytopathic effect after 72 hrs by crystal violet staining-based assay; format: functional, organism-based; settings: Enterovirus C, 10233, HeLa; summary of the method: as §1
[8] = Therapeutic ratio of CC50 for human HeLa cells to EC50 for Poliovirus Sabin 2 infected in human HeLa cells; format: toxicity, cell-based; settings: read-out: Ratio CC50/EC50
Poliovirus 3 [9] = assay: Antiviral activity against Human poliovirus 3 10804 infected in human HeLa cells assessed as reduction in virus-induced cytopathic effect after 72 hrs by crystal violet staining-based assay; format: functional, organism-based; settings: Enterovirus C, 10804, HeLa; summary of the method: as §1
Poliovirus 1 [10] = assay: Antiviral activity against Human poliovirus 1 10240 infected in human HeLa cells assessed as reduction in virus-induced cytopathic effect after 72 hrs by crystal violet staining-based assay; format: functional, organism-based; settings: Enterovirus C, 10240, HeLa; summary of the method: as §1
Poliovirus 2 [11] = assay: Antiviral activity against Human poliovirus 2 10231 infected in human HeLa cells assessed as reduction in virus-induced cytopathic effect after 72 hrs by crystal violet staining-based assay; format: functional, organism-based; settings: Enterovirus C, 10231, HeLa; summary of the method: as §1
Poliovirus 2 [12] = assay: Antiviral activity against Human poliovirus 2 P712 infected in human HeLa cells assessed as reduction in virus-induced cytopathic effect after 72 hrs by crystal violet staining-based assay; format: functional, organism-based; settings: Enterovirus C; summary of the method: as §1
Poliovirus 1 [13] = assay: Antiviral activity against Human poliovirus 1 10224 infected in human HeLa cells assessed as reduction in virus-induced cytopathic effect after 72 hrs by crystal violet staining-based assay; format: functional, organism-based; settings: Enterovirus C, 10224, HeLa; summary of the method: as §1
Poliovirus 1 [14] = assay: Antiviral activity against Human poliovirus 1 Brunhilde infected in human HeLa cells assessed as reduction in virus-induced cytopathic effect after 72 hrs by crystal violet staining-based assay; format: functional, organism-based; settings: Enterovirus C; summary of the method: as §1
Poliovirus 2 [15] = assay: Antiviral activity against Human poliovirus 2 10221 infected in human HeLa cells assessed as reduction in virus-induced cytopathic effect after 72 hrs by crystal violet staining-based assay; format: functional, organism-based; settings: Enterovirus C, 10221, HeLa; summary of the method: as §1
Poliovirus 2 [16] = assay: Antiviral activity against Human poliovirus 2 Sabin 2 infected in human HeLa cells assessed as reduction in virus-induced cytopathic effect after 72 hrs by crystal violet staining-based assay; format: functional, organism-based; settings: Enterovirus C, Sabin 2, HeLa; summary of the method: as §1
Poliovirus 3 [17] = assay: Antiviral activity against Poliovirus Sabin 3 infected in human HeLa cells assessed as reduction in virus-induced cytopathic effect after 72 hrs by crystal violet staining-based assay; format: functional, organism-based; settings: Enterovirus C
Summary of the method: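 HeLa cells grown in MEM-10% FBS, seeded at 2x10^5 cells/mL in MEM-2% FBS and held 24 h at 37°C, 5% CO2. Compound and virus were cross-titrated together on the cells starting at 10 µM compound, in 0.5 log10 steps, duplicate wells, three replicate tests per virus. Incubated 72 h at 37°C, stained with crystal violet, A590 read. EC50 from four-parameter fit.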

Poliovirus 1 [18] = assay: Antiviral activity against Human poliovirus 1 Mahoney infected in human HeLa cells assessed as reduction in virus-induced cytopathic effect after 72 hrs by crystal violet staining-based assay; format: functional, organism-based; settings: Enterovirus C; summary of the method: as §1
Poliovirus 2 [19] = assay: Antiviral activity against Human poliovirus 2 10228 infected in human HeLa cells assessed as reduction in virus-induced cytopathic effect after 72 hrs by crystal violet staining-based assay; format: functional, organism-based; settings: Enterovirus C, 10228, HeLa; summary of the method: as §1
Poliovirus 1 [20] = assay: Antiviral activity against Human poliovirus 1 10690 infected in human HeLa cells assessed as reduction in virus-induced cytopathic effect after 72 hrs by crystal violet staining-based assay; format: functional, organism-based; settings: Enterovirus C, 10690, HeLa; summary of the method: as §1
Poliovirus 1 [21] = assay: Antiviral activity against Human poliovirus 1 10688 infected in human HeLa cells assessed as reduction in virus-induced cytopathic effect after 72 hrs by crystal violet staining-based assay; format: functional, organism-based; settings: Enterovirus C, 10688, HeLa; summary of the method: as §1
Poliovirus 2 [22] = assay: Antiviral activity against Human poliovirus 2 10243 infected in human HeLa cells assessed as reduction in virus-induced cytopathic effect after 72 hrs by crystal violet staining-based assay; format: functional, organism-based; settings: Enterovirus C, 10243, HeLa; summary of the method: as §1
Poliovirus 3 [23] = assay: Antiviral activity against Human poliovirus 3 10805 infected in human HeLa cells assessed as reduction in virus-induced cytopathic effect after 72 hrs by crystal violet staining-based assay; format: functional, organism-based; settings: Enterovirus C, 10805, HeLa; summary of the method: as §1
Poliovirus 1 [24] = assay: Antiviral activity against Human poliovirus 1 10693 infected in human HeLa cells assessed as reduction in virus-induced cytopathic effect after 72 hrs by crystal violet staining-based assay; format: functional, organism-based; settings: Enterovirus C, 10693, HeLa; summary of the method: as §1
Poliovirus 3 [25] = assay: Antiviral activity against Human poliovirus 3 Leon infected in human HeLa cells assessed as reduction in virus-induced cytopathic effect after 72 hrs by crystal violet staining-based assay; format: functional, organism-based; settings: Enterovirus C; summary of the method: as §1
Poliovirus 1 [26] = assay: Antiviral activity against Human poliovirus 1 Sabin 1 infected in human HeLa cells assessed as reduction in virus-induced cytopathic effect after 72 hrs by crystal violet staining-based assay; format: functional, organism-based; settings: Enterovirus C, Sabin 1, HeLa; summary of the method: as §1
Poliovirus 1 [27] = assay: Antiviral activity against Human poliovirus 1 10223 infected in human HeLa cells assessed as reduction in virus-induced cytopathic effect after 72 hrs by crystal violet staining-based assay; format: functional, organism-based; settings: Enterovirus C, 10223, HeLa; summary of the method: as §1
[28] = Cytotoxicity against human HeLa cells after 72 hrs by ATP-bioluminescence cell viability assay; format: cell-based
Summary of the method: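 Luminescent ATP cell-viability read-out on HeLa cells with compound only, run under conditions similar to the cytopathic-effect assay (72 h, 37°C). Signal was compared with cell-only wells. CC50 was derived from the titration curves.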

Poliovirus 2 [29] = assay: Antiviral activity against Human poliovirus 2 Lansing infected in human HeLa cells assessed as reduction in virus-induced cytopathic effect after 72 hrs by crystal violet staining-based assay; format: functional, organism-based; settings: Enterovirus C; summary of the method: as §1

SMILES: Cc1ccc(C(=O)CCCCOc2ccc(C3=NCCO3)cc2)s1
- EC50 (Poliovirus 1 [1]): 940 nM
- EC50 (Poliovirus 2 [2]): 540 nM
- EC50 (Poliovirus 1 [3]): 4610 nM
- EC50 (Poliovirus 1 [4]): 7890 nM
- EC50 (Poliovirus 3 [5]): 350 nM
- EC50 (Poliovirus 1 [6]): 2720 nM
- EC50 (Poliovirus 2 [7]): 450 nM
- selectivity ratio [8]: > 1670
- EC50 (Poliovirus 3 [9]): > 100000 nM
- EC50 (Poliovirus 1 [10]): 3620 nM
- EC50 (Poliovirus 2 [11]): 50 nM
- EC50 (Poliovirus 2 [12]): > 100000 nM
- EC50 (Poliovirus 1 [13]): > 100000 nM
- EC50 (Poliovirus 1 [14]): 990 nM
- EC50 (Poliovirus 2 [15]): 20 nM
- EC50 (Poliovirus 2 [16]): 30 nM
- EC50 (Poliovirus 3 [17]): 367 nM
- EC50 (Poliovirus 1 [18]): > 100000 nM
- EC50 (Poliovirus 2 [19]): 10100 nM
- EC50 (Poliovirus 1 [20]): 48700 nM
- EC50 (Poliovirus 1 [21]): 40 nM
- EC50 (Poliovirus 2 [22]): 40 nM
- EC50 (Poliovirus 3 [23]): 270 nM
- EC50 (Poliovirus 1 [24]): 24200 nM
- EC50 (Poliovirus 3 [25]): 170 nM
- EC50 (Poliovirus 1 [26]): 12500 nM
- EC50 (Poliovirus 1 [27]): 70 nM
- CC50 at 72 h [28]: > 50000 nM
- EC50 (Poliovirus 2 [29]): 590 nM

SMILES: Cc1ccc(C(=O)CCC/C=C/c2ccc(C3=NCCO3)cc2)s1
- EC50 (Poliovirus 1 [1]): 220 nM
- EC50 (Poliovirus 2 [2]): 23 nM
- EC50 (Poliovirus 1 [3]): 400 nM
- EC50 (Poliovirus 1 [4]): 1130 nM
- EC50 (Poliovirus 3 [5]): 40 nM
- EC50 (Poliovirus 1 [6]): 720 nM
- EC50 (Poliovirus 2 [7]): 190 nM
- selectivity ratio [8]: > 1850
- EC50 (Poliovirus 3 [9]): 20 nM
- EC50 (Poliovirus 1 [10]): 270 nM
- EC50 (Poliovirus 2 [11]): 30 nM
- EC50 (Poliovirus 2 [12]): 240 nM
- EC50 (Poliovirus 1 [13]): 1110 nM
- EC50 (Poliovirus 1 [14]): 70 nM
- EC50 (Poliovirus 2 [15]): 20 nM
- EC50 (Poliovirus 2 [16]): 30 nM
- EC50 (Poliovirus 3 [17]): 53 nM
- EC50 (Poliovirus 1 [18]): 70 nM
- EC50 (Poliovirus 2 [19]): 500 nM
- EC50 (Poliovirus 1 [20]): 1260 nM
- EC50 (Poliovirus 1 [21]): 40 nM
- EC50 (Poliovirus 2 [22]): 30 nM
- EC50 (Poliovirus 3 [23]): 30 nM
- EC50 (Poliovirus 1 [24]): 980 nM
- EC50 (Poliovirus 3 [25]): 950 nM
- EC50 (Poliovirus 1 [26]): 340 nM
- EC50 (Poliovirus 1 [27]): 20 nM
- CC50 at 72 h [28]: > 50000 nM
- EC50 (Poliovirus 2 [29]): 60 nM

SMILES: Cc1ccc(C(=O)CCCCSc2ccc(C3=NCCO3)cc2)s1
- EC50 (Poliovirus 1 [1]): 5630 nM
- EC50 (Poliovirus 2 [2]): 6330 nM
- EC50 (Poliovirus 1 [3]): 8470 nM
- EC50 (Poliovirus 1 [4]): 4900 nM
- EC50 (Poliovirus 3 [5]): 1670 nM
- EC50 (Poliovirus 1 [6]): 720 nM
- EC50 (Poliovirus 2 [7]): 8470 nM
- selectivity ratio [8]: 146
- EC50 (Poliovirus 3 [9]): 440 nM
- EC50 (Poliovirus 1 [10]): 8470 nM
- EC50 (Poliovirus 2 [11]): 5330 nM
- EC50 (Poliovirus 2 [12]): 2930 nM
- EC50 (Poliovirus 1 [13]): > 10000 nM
- EC50 (Poliovirus 1 [14]): 470 nM
- EC50 (Poliovirus 2 [15]): 2370 nM
- EC50 (Poliovirus 2 [16]): 160 nM
- EC50 (Poliovirus 3 [17]): 330 nM
- EC50 (Poliovirus 1 [18]): > 10000 nM
- EC50 (Poliovirus 2 [19]): 9100 nM
- EC50 (Poliovirus 1 [20]): 2000 nM
- EC50 (Poliovirus 1 [21]): 2800 nM
- EC50 (Poliovirus 2 [22]): 1770 nM
- EC50 (Poliovirus 3 [23]): 1500 nM
- EC50 (Poliovirus 1 [24]): > 10000 nM
- EC50 (Poliovirus 3 [25]): 1110 nM
- EC50 (Poliovirus 1 [26]): 700 nM
- EC50 (Poliovirus 1 [27]): 3730 nM
- CC50 at 72 h [28]: 20000 nM
- EC50 (Poliovirus 2 [29]): 2270 nM
